Assay [1] addresses Beta-2 adrenergic receptor (Cavia porcellus, UniProt Q8K4Z4). Kind of assay: The compound was tested for beta-adrenergic activity against Beta-2 adrenergic receptor from guinea pig trachea.
For assay [2], the target named is T1, Alpha-1A adrenergic receptor (Rattus norvegicus) (UniProt P43140).
T1 sequence (whole entry): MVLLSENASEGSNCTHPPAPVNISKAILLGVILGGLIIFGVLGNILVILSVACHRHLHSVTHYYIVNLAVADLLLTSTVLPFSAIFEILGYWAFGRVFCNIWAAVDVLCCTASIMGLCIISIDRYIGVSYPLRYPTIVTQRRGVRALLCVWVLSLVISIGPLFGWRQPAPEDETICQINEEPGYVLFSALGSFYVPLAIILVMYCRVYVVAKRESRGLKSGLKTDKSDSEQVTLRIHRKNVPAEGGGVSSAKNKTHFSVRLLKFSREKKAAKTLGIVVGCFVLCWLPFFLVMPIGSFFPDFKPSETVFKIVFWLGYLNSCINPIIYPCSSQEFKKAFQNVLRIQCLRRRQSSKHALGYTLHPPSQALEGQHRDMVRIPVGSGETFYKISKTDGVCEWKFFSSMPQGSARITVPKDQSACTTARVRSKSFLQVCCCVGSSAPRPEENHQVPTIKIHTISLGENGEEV
The assay is described as follows: Intrinsic activity expressed as ratio of maximum responses to the compound to the maximum response to norepinephrine; IN-Inactive up to a concentration of 1*10e-4 M. The assay is classed as functional. The essentials:
(§1)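 Isolated rat aorta strips at 2 g resting tension, stabilized about 1 h. Beta-receptors blocked with propranolol 10^-6 mol/L for 30 min. Cumulative norepinephrine curve (10^-10 to 10^-7 mol/L) with ascorbic acid 1.13 × 10^-6 mol/L present. ED50 by Ariens–Van Rossum. Intrinsic activity = maximum response relative to norepinephrine. Antagonism as pA2 (Schild) or, if non-competitive, pD'2.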

For assay [3], the target named is T1, Alpha-1A adrenergic receptor (Rattus norvegicus).
Assay [4] has as its target T2, Adrenergic receptor alpha-2 (Homo sapiens) (UniProt P08913+P18825+P18089). Conditions: Cavia porcellus.
Assay [5] addresses T3, Alpha-1A adrenergic receptor (Rattus norvegicus, UniProt P43140).
T3 sequence (P43140 whole entry): T1 sequence (whole entry)
The assay is described as follows: The compound was tested for alpha-adrenergic activity against Alpha-1 adrenergic receptor from rat aorta. The conditions noted are these: read-out: pA2 (converted). The essentials: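 Isolated rat aorta strips at 2 g resting tension, stabilized about 1 h. Beta-receptors blocked with propranolol 10^-6 mol/L for 30 min. ED50 by Ariens–Van Rossum. Intrinsic activity = maximum response relative to norepinephrine. Antagonism as pA2 (Schild) or, if non-competitive, pD'2.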

Assay [6] addresses T4, Beta-1 adrenergic receptor (Cavia porcellus, UniProt B0FL73). Kind of assay: The compound was tested for beta-adrenergic activity against Beta-1 adrenergic receptor from guinea pig left atria. Conditions: read-out: pA2 (converted). A digest of the protocol:
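Electrically paced isolated left atria (inotropy) from guinea pigs of 300-500 g, 2.5 Hz, 5 ms pulses at 50% above threshold. Phentolamine 3.15 × 10^-4 mmol/L in bath. Cumulative isoprenaline curves with ascorbic acid 1.13 × 10^-6 mol/L, before and after 30 min antagonist preincubation. Reported as pA2 or pD'2.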

The target in assay [7] is T4, Beta-1 adrenergic receptor. Kind of assay: The compound was tested for beta-adrenergic activity against Beta-1 adrenergic receptor from guinea pig right atria. The conditions noted are these: read-out: pA2 (converted). A digest of the protocol: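 Spontaneously beating isolated right atria (chronotropy) from guinea pigs of 300-500 g. Phentolamine 3.15 × 10^-4 mmol/L in bath. Isoprenaline cumulative curves with ascorbic acid 1.13 × 10^-6 mol/L, before and after 30 min antagonist preincubation. Reported as pA2 or pD'2.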

Assay [8] concerns the target T2, Adrenergic receptor alpha-2 (Homo sapiens). The conditions noted are these: Cavia porcellus. This is another data set of the same source.
Assay [9] has as its target Beta-2 adrenergic receptor (Cavia porcellus) (UniProt Q8K4Z4).
Assay [10] deals with T5, Adrenergic receptor alpha-2 (Homo sapiens, UniProt P08913+P18825+P18089).
T5 sequence (P08913 whole entry): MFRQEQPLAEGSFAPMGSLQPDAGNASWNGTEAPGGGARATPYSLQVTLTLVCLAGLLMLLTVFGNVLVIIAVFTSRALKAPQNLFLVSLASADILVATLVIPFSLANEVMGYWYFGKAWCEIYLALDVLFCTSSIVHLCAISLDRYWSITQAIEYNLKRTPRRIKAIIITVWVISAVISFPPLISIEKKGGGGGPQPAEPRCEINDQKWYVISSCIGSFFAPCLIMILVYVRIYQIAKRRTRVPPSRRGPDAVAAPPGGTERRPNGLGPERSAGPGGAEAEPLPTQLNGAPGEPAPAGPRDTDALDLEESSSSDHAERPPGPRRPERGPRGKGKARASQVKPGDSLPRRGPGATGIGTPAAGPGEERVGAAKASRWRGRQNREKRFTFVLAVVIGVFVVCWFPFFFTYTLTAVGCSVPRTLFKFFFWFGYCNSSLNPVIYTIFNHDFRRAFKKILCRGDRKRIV
T5 sequence (P18825 whole entry): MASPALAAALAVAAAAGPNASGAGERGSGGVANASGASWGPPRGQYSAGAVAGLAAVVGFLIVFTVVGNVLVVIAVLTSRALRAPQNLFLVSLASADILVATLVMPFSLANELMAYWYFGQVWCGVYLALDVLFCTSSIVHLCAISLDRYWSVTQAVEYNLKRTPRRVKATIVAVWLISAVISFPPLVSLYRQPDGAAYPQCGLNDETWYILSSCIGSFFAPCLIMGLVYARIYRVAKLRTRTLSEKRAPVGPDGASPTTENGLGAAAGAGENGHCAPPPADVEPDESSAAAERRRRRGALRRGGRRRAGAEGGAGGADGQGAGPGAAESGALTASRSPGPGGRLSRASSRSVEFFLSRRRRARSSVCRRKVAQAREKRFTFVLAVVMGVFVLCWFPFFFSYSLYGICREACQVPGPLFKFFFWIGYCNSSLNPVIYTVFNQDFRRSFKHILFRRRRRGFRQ
T5 sequence (P18089 whole entry): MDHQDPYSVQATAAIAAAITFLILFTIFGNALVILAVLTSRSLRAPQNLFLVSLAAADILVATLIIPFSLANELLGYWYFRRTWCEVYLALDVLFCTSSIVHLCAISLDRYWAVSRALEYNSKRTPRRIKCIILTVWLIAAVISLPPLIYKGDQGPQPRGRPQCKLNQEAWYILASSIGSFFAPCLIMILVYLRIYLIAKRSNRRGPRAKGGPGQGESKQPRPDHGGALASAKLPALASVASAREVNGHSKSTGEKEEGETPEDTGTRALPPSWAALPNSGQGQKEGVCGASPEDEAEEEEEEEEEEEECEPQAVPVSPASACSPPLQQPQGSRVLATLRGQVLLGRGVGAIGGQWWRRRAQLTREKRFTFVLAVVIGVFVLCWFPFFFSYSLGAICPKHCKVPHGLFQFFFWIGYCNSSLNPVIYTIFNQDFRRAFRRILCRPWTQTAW
Kind of assay: The compound was tested for alpha-adrenergic activity against alpha-2 adrenergic receptor from guinea pig vas deferens. The arrangement: species or system Cavia porcellus. The conditions noted are these: target entry is the homologue from another species.

The target of assay [11] is T1, Alpha-1A adrenergic receptor (Rattus norvegicus). This is another data set of the same source.
In assay [12] the target is T2, Adrenergic receptor alpha-2 (Homo sapiens). The conditions noted are these: Cavia porcellus. The source holds these as a separate data set.
The target in assay [13] is T1, Alpha-1A adrenergic receptor (Rattus norvegicus). The source holds these as a separate data set.
Assay [14] shares this target. Kind of assay: Intrinsic activity expressed as ratio of maximum responses to the compound to the maximum response to norepinephrine; IN-Inactive up to a concentration of 1*10e-5 M. The assay is classed as functional. A digest of the protocol:
as §1

Assay [15] has the same target. The source holds these as a separate data set.
For assay [16] the target is unchanged. The assay is described as follows: The compound was tested for alpha-adrenergic activity against Alpha-1 adrenergic receptor from rat aorta;IN- Inactive up to a concentration of 1*10e-3 M. The essentials:
as §1

Assay [17] has the same target. The assay is described as follows: Intrinsic activity expressed as ratio of maximum responses to the compound to the maximum response to norepinephrine; IN-Inactive up to a concentration of 1*10e-3 M. The assay is classed as functional. A digest of the protocol:
as §1

The target of assay [18] is T2, Adrenergic receptor alpha-2 (Homo sapiens). The assay is described as follows: The compound was tested for alpha-adrenergic activity against alpha-2 adrenergic receptor from guinea pig vas up to a concentration of 1*10e-3 M. Conditions: Cavia porcellus; target entry is the homologue from another species.

Active and inactive are the calls of the source.

T4 sequence (B0FL73 whole entry): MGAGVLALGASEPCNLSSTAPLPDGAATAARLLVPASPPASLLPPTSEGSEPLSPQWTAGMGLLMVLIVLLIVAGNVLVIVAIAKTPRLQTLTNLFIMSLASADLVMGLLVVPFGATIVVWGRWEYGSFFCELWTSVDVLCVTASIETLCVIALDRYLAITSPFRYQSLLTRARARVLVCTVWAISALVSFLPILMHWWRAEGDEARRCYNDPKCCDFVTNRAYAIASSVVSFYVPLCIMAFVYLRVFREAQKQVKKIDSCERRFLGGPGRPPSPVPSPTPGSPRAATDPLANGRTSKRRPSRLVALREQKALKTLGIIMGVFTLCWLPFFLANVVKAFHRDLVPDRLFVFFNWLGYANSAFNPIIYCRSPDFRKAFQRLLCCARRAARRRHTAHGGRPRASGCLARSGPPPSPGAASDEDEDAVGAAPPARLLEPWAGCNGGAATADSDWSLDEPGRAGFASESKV
Sequence of Beta-2 adrenergic receptor (Q8K4Z4 whole entry): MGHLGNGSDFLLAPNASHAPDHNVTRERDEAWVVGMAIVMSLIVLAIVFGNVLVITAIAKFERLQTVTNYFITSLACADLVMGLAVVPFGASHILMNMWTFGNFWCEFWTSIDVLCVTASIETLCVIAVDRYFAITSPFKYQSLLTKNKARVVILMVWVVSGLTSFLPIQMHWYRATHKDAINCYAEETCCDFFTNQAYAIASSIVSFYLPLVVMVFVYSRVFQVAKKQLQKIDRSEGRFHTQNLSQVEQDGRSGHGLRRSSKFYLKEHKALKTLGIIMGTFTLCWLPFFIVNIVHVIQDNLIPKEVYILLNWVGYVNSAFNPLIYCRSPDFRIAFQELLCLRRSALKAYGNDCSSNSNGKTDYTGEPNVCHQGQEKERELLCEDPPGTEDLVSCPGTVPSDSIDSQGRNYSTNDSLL
Sequence of Beta-2 adrenergic receptor (Cavia porcellus) (Q8K4Z4 whole entry, looked up): as the sequence (Q8K4Z4 whole entry) above

The pA2 is the negative logarithm of the molar antagonist concentration that doubles the agonist concentration needed for the same response. Consider `C/C(=N\OCC(O)CNC(C)(C)C)c1cc(Cl)c(OC(C)C2=NCCN2)c(Cl)c1` (stereo unspecified), for which the Kb in [1] is 15.8 µM; in assay [5], 3.98 µM; in [6] it was 1.45 µM; in [7], 1.48 µM. The Intrinsic activity entry in assay [2] is “inactive”. Moreover, in [3], the pD2 result is “inactive”. For the same molecule, in assay [4], the pA2 entry was “inactive”. Moreover, the pD2 in assay [8] is 3.93.

`CC(C)(C)NCC(O)COc1cc(Cl)c(NC2=NCCN2)c(Cl)c1` (stereo unspecified): the Intrinsic activity result in assay [2] was “inactive”. Further, in assay [3], the pD2 entry is “inactive”. For the same molecule, the Kb is more than 63.1 µM in assay [5], more than 100 µM in [6] and 50.1 µM in assay [7]. Moreover, in [9], the pA2 result is “inactive”. Also, the pA2 in assay [10] amounted to 5.12. The molecule also gave a pD2 in assay [8] of 3.52.

In the case of `CC(C)(C)NCC(O)COCC1CN=C(Nc2c(Cl)cccc2Cl)N1` (stereo unspecified), the pA2 result in [11], in assay [12] and in assay [9] was “inactive” throughout. Moreover, the results for the Kb in assay [6] and in assay [7] were more than 10 µM and 1.02 µM, respectively. The pD2 result in assay [13] is “inactive”. Further, the Intrinsic activity result in [14] was “inactive”. The molecule further gave a pD2 in assay [8] of 6.4.

In [15], `Clc1cccc(Cl)c1NC1=NCCN1` registered a pD2 of 7.84.

As to `C/C(=N\OCC(O)CNC(C)(C)C)c1cc(Cl)c(NC2=NCCN2)c(Cl)c1` (single isomer, unassigned; (+)) [listing 1 of 2 here], the Kb was 79.4 µM in assay [1], 7.94 µM in assay [5], 50.1 µM in assay [6] and 50.1 µM in assay [7].

On to `C/C(=N\OCC(O)CNC(C)(C)C)c1cc(Cl)c(NC2=NCCN2)c(Cl)c1` (single isomer, unassigned; (+)) [listing 2 of 2 here], for which, in [16], the pD2 result is “inactive”. In [17], the Intrinsic activity entry is “inactive”. In addition, the pA2 result in assay [18] is “inactive”. In assay [8], the pD2 was found to be 5.1.

For the molecule `C/C(=N\OCC(O)CNC(C)(C)C)c1cc(Cl)c(NC2=NCCN2)c(Cl)c1` (stereo in doubt; 3) [listing 1 of 2 here], the Kb was 100 µM in assay [1], 4.07 µM in assay [5], 39.8 µM in assay [6] and 39.8 µM in assay [7].

For the molecule `C/C(=N\OCC(O)CNC(C)(C)C)c1cc(Cl)c(NC2=NCCN2)c(Cl)c1` (stereo in doubt; 3) [listing 2 of 2 here], the pD2 entry in [16] was “inactive”. The Intrinsic activity result in [17] was “inactive”. The pA2 entry in assay [18] was “inactive”. In [8], this molecule registered a pD2 of 4.63.

`C/C(=N\OCC(O)CNC(C)(C)C)c1cc(Cl)c(NC2=NCCN2)c(Cl)c1` (stereo in doubt; (-)-3) [listing 1 of 2 here]: the Kb in assay [1] was 100 µM; in assay [5] it was 12.6 µM; in assay [6], 25.1 µM; in assay [7], 50.1 µM.

As for `C/C(=N\OCC(O)CNC(C)(C)C)c1cc(Cl)c(NC2=NCCN2)c(Cl)c1` (stereo in doubt; (-)-3) [listing 2 of 2 here], the pD2 result in assay [16] is “inactive”. For the same molecule, the Intrinsic activity entry in assay [17] is “inactive”. Further, the pA2 entry in assay [18] is “inactive”. The molecule further showed a pD2 in [8] of 4.9.

In the case of `Clc1cccc(Cl)c1N=C1NCCN1` [CLONIDINE], the Kb in assay [6] is 63.1 µM; in [7] it was 39.8 µM.

Source of the values: ChEMBL document CHEMBL1125788, “Synthesis and ocular antihypertensive activity of new imidazolidine derivatives containing a beta-blocking side chain” (J Med Chem, 1991).
